We go through 14 compounds from ChEMBL document CHEMBL4339222, “Covalent Inhibitors of Plasmodium falciparum Glyceraldehyde 3-Phosphate Dehydrogenase with Antimalarial Activity in Vitro” (ACS Med Chem Lett, 2019).

Data set [1] relates to Plasmodium falciparum. In words: Antimalarial activity against CQ-resistant Plasmodium falciparum W2 infected in human type A-positive red blood cells assessed as inhibition of parasite growth incubated for 72 hrs by spectrophotometry based parasite lactate dehydrogenase assay. It is filed as functional, organism-based. The essentials:
(§1)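 pLDH assay on P. falciparum D10 and W2 blood-stage cultures exposed to compound for 72 h; chloroquine run as control. IC50 values are the mean of three separate experiments, each done in duplicate, with SD.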

In data set [2] the test system is Plasmodium falciparum. The experiment in a line: Inhibition of recombinant His-tagged Plasmodium falciparum GAPDH expressed in Escherichia coli assessed as reduction in NADH formation by measuring Kinact/Ki ratio in presence of NAD+, DL-glyceraldehyde 3-phosphate and GAPDH by spectrophotometry based Ferdinand assay.
Data set [3] relates to Plasmodium falciparum. In words: Antimalarial activity against CQ-susceptible Plasmodium falciparum D10 infected in human type A-positive red blood cells assessed as inhibition of parasite growth incubated for 72 hrs by spectrophotometry based parasite lactate dehydrogenase assay. It is filed as functional, organism-based. A digest of the protocol:
as §1

Data set [4] can be described thus: Selectivity index, ratio of IC50 for human HMEC1 cells to IC50 for antimalarial activity against CQ-resistant Plasmodium falciparum W2 infected in human type A-positive red blood cells. The format is toxicity. The following applies: read-out: Ratio IC50. A digest of the protocol: (§2)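 SI taken as HMEC-1 IC50 divided by antiplasmodial IC50. […] Each value is the mean of three experiments done in duplicate, with SD.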

A short description of data set [5]: Selectivity index, ratio of IC50 for human HMEC1 cells to IC50 for antimalarial activity against CQ-susceptible Plasmodium falciparum D10 infected in human type A-positive red blood cells. The format is toxicity. The note with it: read-out: Ratio IC50. A digest of the protocol: as §2
A further data set has as its system HMEC-1. The experiment in a line: Cytotoxicity in human HMEC1 cells assessed as reduction in cell viability incubated for 72 hrs by MTT assay. The note with it: HMEC-1, 72 h. It is filed as cell-based. A digest of the protocol:
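Human endothelial HMEC-1 cells exposed to compound for 72 h, then viability read by MTT (tetrazolium reduction) assay. Values are the mean ± SD of three separate experiments, each run in duplicate.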

Where [6] appears, read: Plasmodium falciparum, W2, 72 h, read-out: IC50.
Where [7] appears, read: Plasmodium falciparum, D10, 72 h, read-out: IC50.

Calls of active or inactive are those of the source. The calls are words filed in the database; no cut-off is given here.

Consider `N[C@H](CSCc1ccccc1)[C@@H]1CC(Br)=NO1`, for which the concentration for half-maximal inhibition (IC50) result with Plasmodium falciparum [1] and in the data set with Plasmodium falciparum [3] was “Not Active” in each case. In the data set on Plasmodium falciparum [2], the Ratio was found to be 1.6 s⁻¹ M⁻¹.

In the case of `N[C@H](CS(=O)(=O)Cc1ccccc1)[C@@H]1CC(Br)=NO1`, the Ratio result with Plasmodium falciparum [2] is “inactive”.

As to `N[C@H](C(=O)NCc1ccccc1)[C@@H]1CC(Br)=NO1`, the IC50 in the data set with Plasmodium falciparum [1] (setting [6]) worked out at 480 nM; in the data set with Plasmodium falciparum [3] (setting [7]), 360 nM; in the data set on HMEC-1 it was 14900 nM. For the same compound, the figures for the selectivity ratio in data set [4] and in data set [5] were 31 and 41.4, respectively. In the data set with Plasmodium falciparum [2], the Ratio amounted to 0.6 s⁻¹ M⁻¹.

As to `N[C@H](COCc1ccccc1)[C@@H]1CC(Br)=NO1`, the IC50 result in the data set with Plasmodium falciparum [1] and with Plasmodium falciparum [3] was “Not Active” each time. For the same compound, the Ratio in the data set with Plasmodium falciparum [2] was 2.6 s⁻¹ M⁻¹.

Consider `N[C@H](C(=O)O)[C@@H]1CC(Br)=NO1`, for which the IC50 in the data set with Plasmodium falciparum [1] (setting [6]) was 340 nM; in the data set on Plasmodium falciparum [3] (setting [7]) it was 350 nM; in the data set with HMEC-1, 19700 nM. Besides, the selectivity ratio in data set [4] was 57.9; in data set [5], 56.3. The Ratio with Plasmodium falciparum [2] is 0.7 s⁻¹ M⁻¹.

As to `N[C@H](C(=O)NCCc1ccccc1)[C@@H]1CC(Br)=NO1`, the figures for the IC50 in the data set on Plasmodium falciparum [1] (setting [6]), in the data set with Plasmodium falciparum [3] (setting [7]) and with HMEC-1 were 250 nM, 280 nM and more than 100000 nM, respectively. For the same compound, the values for the selectivity ratio in data set [4] and in data set [5] were more than 400 and more than 357, respectively. Further, in the data set with Plasmodium falciparum [2], the Ratio stood at 0.4 s⁻¹ M⁻¹.

In the case of `N[C@H](CSCc1ccccc1)[C@H]1CC(Br)=NO1`, the 50% inhibitory concentration (IC50) result with Plasmodium falciparum [1] and in the data set on Plasmodium falciparum [3] was “Not Active” in each case. The Ratio in the data set on Plasmodium falciparum [2] is 0.2 s⁻¹ M⁻¹.

`N[C@H](C(=O)NCc1ccc([N+](=O)[O-])cc1)[C@@H]1CC(Br)=NO1`: the 50% inhibitory concentration (IC50) amounted to 720 nM with Plasmodium falciparum [1] (setting [6]), 790 nM in the data set on Plasmodium falciparum [3] (setting [7]) and 36100 nM in the data set with HMEC-1. Also, the selectivity ratio in data set [4] stood at 50.1; in data set [5], 45.7. For the same compound, the Ratio in the data set with Plasmodium falciparum [2] was 1.9 s⁻¹ M⁻¹.

For `N[C@H](C(=O)NCc1ccc(F)cc1)[C@@H]1CC(Br)=NO1`, the Ratio entry in the data set with Plasmodium falciparum [2] was “inactive”.

In the case of `CCN(CC)CCCC(C)Nc1ccnc2cc(Cl)ccc12` (configuration not stated) [CHLOROQUINE], in the data set on HMEC-1, the IC50 was more than 40000 nM.

`COC(=O)[C@@H](N)[C@@H]1CC(Br)=NO1`: the IC50 in the data set on Plasmodium falciparum [1] (setting [6]) was 880 nM; with Plasmodium falciparum [3] (setting [7]), 790 nM; with HMEC-1 it was 34800 nM. In addition, the selectivity ratio in data set [4] stood at 39.5; in data set [5], 44. For the same compound, the Ratio in the data set with Plasmodium falciparum [2] was 10.7 s⁻¹ M⁻¹.

As to `N[C@H](C(=O)OCc1ccccc1)[C@@H]1CC(Br)=NO1`, the half-inhibitory concentration (IC50) is 260 nM in the data set on Plasmodium falciparum [1] (setting [6]), 370 nM in the data set on Plasmodium falciparum [3] (setting [7]) and more than 65000 nM with HMEC-1. For the same compound, the selectivity ratio is more than 250 in data set [4] and more than 176 in data set [5]. In addition, in the data set with Plasmodium falciparum [2], the Ratio was found to be 6.6 s⁻¹ M⁻¹.

For `N[C@H](CS(=O)(=O)Cc1ccccc1)[C@H]1CC(Br)=NO1`, the half-maximal inhibitory concentration (IC50) entry in the data set on Plasmodium falciparum [1] and in the data set on Plasmodium falciparum [3] was “Not Active” each time. Also, in the data set with Plasmodium falciparum [2], the Ratio worked out at 1.6 s⁻¹ M⁻¹.

For `COc1ccc(CNC(=O)[C@@H](N)[C@@H]2CC(Br)=NO2)cc1`, the Ratio entry in the data set with Plasmodium falciparum [2] was “inactive”.
